How the values were obtained:
Format in all cases: functional
HL-60(TB) = assay: Cytotoxicity against human HL-60(TB) cells assessed as growth inhibition after 48 hrs by SRB assay; settings: HL-60, 48 h
In short: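 NCI 60-cell panel, leukemia subpanel. Five-dose screen at 10-fold dilutions from 10−4 to 10−8 M with 48 h drug exposure. GI50 is the molar concentration giving 50% reduction in net cell growth compared with cell numbers on day 0.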

K562 = assay: Cytotoxicity against human K562 cells assessed as growth inhibition after 48 hrs by SRB assay; settings: K562, 48 h
In short: (§1)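 NCI 60-cell panel; compounds passing a single-dose screen (10−5 M, 48 h) were tested at five 10-fold dilutions (10−4 to 10−8 M) with 48 h drug exposure. GI50 is the molar concentration giving 50% reduction in net cell growth relative to cell numbers on day 0.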

MOLT-4 = assay: Cytotoxicity against human MOLT4 cells assessed as growth inhibition after 48 hrs by SRB assay; settings: MOLT-4, 48 h; in short: as §1
RPMI-8226 = assay: Cytotoxicity against human RPMI8226 cells assessed as growth inhibition after 48 hrs by SRB assay; settings: RPMI-8226, 48 h; in short: as §1
NCI-H226 = assay: Cytotoxicity against human NCI-H226 cells assessed as growth inhibition after 48 hrs by SRB assay; settings: NCI-H226, 48 h; in short: as §1
NCI-H23 = assay: Cytotoxicity against human NCI-H23 cells assessed as growth inhibition after 48 hrs by SRB assay; settings: NCI-H23, 48 h; in short: as §1
NCI-H460 = assay: Cytotoxicity against human NCI-H460 cells assessed as growth inhibition after 48 hrs by SRB assay; settings: NCI-H460, 48 h; in short: as §1
COLO 205 = assay: Cytotoxicity against human COLO205 cells assessed as growth inhibition after 48 hrs by SRB assay; settings: COLO 205, 48 h; in short: as §1
HCC 2998 = assay: Cytotoxicity against human HCC2998 cells assessed as growth inhibition after 48 hrs by SRB assay; settings: HCC 2998, 48 h; in short: as §1
[1] = Cytotoxicity against human HCT116 cells assessed as growth inhibition after 48 hrs by SRB assay; settings: HCT-116, 48 h; in short: as §1
[2] = Cytotoxicity against human HCT15 cells assessed as growth inhibition after 48 hrs by SRB assay; settings: HCT-15, 48 h; in short: as §1
HT-29 = assay: Cytotoxicity against human HT-29 cells assessed as growth inhibition after 48 hrs by SRB assay; settings: HT-29, 48 h; in short: as §1
KM12 = assay: Cytotoxicity against human KM12 cells assessed as growth inhibition after 48 hrs by SRB assay; settings: KM12, 48 h; in short: as §1
SW-620 = assay: Cytotoxicity against human SW620 cells assessed as growth inhibition after 48 hrs by SRB assay; settings: SW-620, 48 h
SF-268 = assay: Cytotoxicity against human SF268 cells assessed as growth inhibition after 48 hrs by SRB assay; settings: SF-268, 48 h; in short: as §1
SF-295 = assay: Cytotoxicity against human SF295 cells assessed as growth inhibition after 48 hrs by SRB assay; settings: SF-295, 48 h; in short: as §1
SF-539 = assay: Cytotoxicity against human SF539 cells assessed as growth inhibition after 48 hrs by SRB assay; settings: SF-539, 48 h; in short: as §1
SNB-19 = assay: Cytotoxicity against human SNB19 cells assessed as growth inhibition after 48 hrs by SRB assay; settings: SNB-19, 48 h; in short: as §1
SNB-75 = assay: Cytotoxicity against human SNB75 cells assessed as growth inhibition after 48 hrs by SRB assay; settings: SNB-75, 48 h
U-251 = assay: Cytotoxicity against human U251 cells assessed as growth inhibition after 48 hrs by SRB assay; settings: U-251, 48 h
LOX IMVI = assay: Cytotoxicity against human LOXIMVI cells assessed as growth inhibition after 48 hrs by SRB assay; in short: as §1
MDA-MB-435 = assay: Cytotoxicity against human MDA-MB-435 cells assessed as growth inhibition after 48 hrs by SRB assay; settings: MDA-MB-435, 48 h; in short: as §1
SK-MEL-5 = assay: Cytotoxicity against human SK-MEL-5 cells assessed as growth inhibition after 48 hrs by SRB assay; settings: SK-MEL-5, 48 h; in short: as §1
[3] = Cytotoxicity against human UACC62 cells assessed as growth inhibition after 48 hrs by SRB assay; settings: UACC-62, 48 h
IGROV-1 = assay: Cytotoxicity against human IGROV1 cells assessed as growth inhibition after 48 hrs by SRB assay; settings: IGROV-1, 48 h; in short: as §1
[4] = Cytotoxicity against human OVCAR3 cells assessed as growth inhibition after 48 hrs by SRB assay; settings: OVCAR-3, 48 h; in short: as §1
[5] = Cytotoxicity against human OVCAR4 cells assessed as growth inhibition after 48 hrs by SRB assay; settings: OVCAR-4, 48 h; in short: as §1
[6] = Cytotoxicity against human OVCAR5 cells assessed as growth inhibition after 48 hrs by SRB assay; settings: OVCAR-5, 48 h; in short: as §1
[7] = Cytotoxicity against human OVCAR8 cells assessed as growth inhibition after 48 hrs by SRB assay; settings: OVCAR-8, 48 h; in short: as §1
[8] = Cytotoxicity against human NCI-ADR-RES cells assessed as growth inhibition after 48 hrs by SRB assay; in short: as §1
SK-OV-3 = assay: Cytotoxicity against human SKOV3 cells assessed as growth inhibition after 48 hrs by SRB assay; settings: SK-OV-3, 48 h; in short: as §1
786-0 = assay: Cytotoxicity against human 786-0 cells assessed as growth inhibition after 48 hrs by SRB assay; settings: 786-0, 48 h; in short: as §1
A498 = assay: Cytotoxicity against human A498 cells assessed as growth inhibition after 48 hrs by SRB assay; settings: A498, 48 h; in short: as §1
CAKI-1 = assay: Cytotoxicity against human Caki1 cells assessed as growth inhibition after 48 hrs by SRB assay; settings: CAKI-1, 48 h; in short: as §1
RXF 393 = assay: Cytotoxicity against human RXF393 cells assessed as growth inhibition after 48 hrs by SRB assay; settings: RXF 393, 48 h; in short: as §1
SN12C = assay: Cytotoxicity against human SN12C cells assessed as growth inhibition after 48 hrs by SRB assay; in short: as §1
TK-10 = assay: Cytotoxicity against human TK10 cells assessed as growth inhibition after 48 hrs by SRB assay; settings: TK-10, 48 h
[9] = Cytotoxicity against human UO31 cells assessed as growth inhibition after 48 hrs by SRB assay; settings: UO-31, 48 h
[10] = Cytotoxicity against human PC3 cells assessed as growth inhibition after 48 hrs by SRB assay; settings: PC-3, 48 h; in short: as §1
DU-145 = assay: Cytotoxicity against human DU145 cells assessed as growth inhibition after 48 hrs by SRB assay; settings: DU-145, 48 h; in short: as §1
MCF7 = assay: Cytotoxicity against human MCF7 cells assessed as growth inhibition after 48 hrs by SRB assay; settings: MCF7, 48 h; in short: as §1
MDA-MB-231 = assay: Cytotoxicity against human MDA-MB-231 cells assessed as growth inhibition after 48 hrs by SRB assay; settings: MDA-MB-231, 48 h; in short: as §1
BT-549 = assay: Cytotoxicity against human BT549 cells assessed as growth inhibition after 48 hrs by SRB assay; settings: BT-549, 48 h; in short: as §1

COc1cc(/C(C#N)=C/c2cc3ccccc3[nH]2)cc(OC)c1OC
GI50 (HL-60(TB)): < 10 nM | GI50 (K562): < 10 nM | GI50 (MOLT-4): 23 nM | GI50 (RPMI-8226): < 10 nM | GI50 (NCI-H226): < 10 nM | GI50 (NCI-H23): < 10 nM | GI50 (NCI-H460): < 10 nM | GI50 (COLO 205): 16 nM | GI50 (HCC 2998): 18 nM | GI50 [1]: < 10 nM | GI50 [2]: < 10 nM | GI50 (HT-29): < 10 nM | GI50 (KM12): < 10 nM | GI50 (SW-620): < 10 nM | GI50 (SF-268): 15 nM | GI50 (SF-295): < 10 nM | GI50 (SF-539): < 10 nM | GI50 (SNB-19): < 10 nM | GI50 (SNB-75): < 10 nM | GI50 (U-251): < 10 nM | GI50 (LOX IMVI): < 10 nM | GI50 (MDA-MB-435): < 10 nM | GI50 (SK-MEL-5): < 10 nM | GI50 [3]: < 10 nM | GI50 (IGROV-1): < 10 nM | GI50 [4]: < 10 nM | GI50 [5]: 15200 nM | GI50 [6]: 80 nM | GI50 [7]: < 10 nM | GI50 [8]: < 10 nM | GI50 (SK-OV-3): < 10 nM | GI50 (786-0): < 10 nM | GI50 (A498): < 10 nM | GI50 (CAKI-1): < 10 nM | GI50 (RXF 393): < 10 nM | GI50 (SN12C): < 10 nM | GI50 (TK-10): < 10 nM | GI50 [9]: < 10 nM | GI50 [10]: < 10 nM | GI50 (DU-145): < 10 nM | GI50 (MCF7): 16 nM | GI50 (MDA-MB-231): 14 nM | GI50 (BT-549): < 10 nM

COc1cc(OC)cc(/C(C#N)=C/c2nc3ccccc3s2)c1
GI50 (HL-60(TB)): 345 nM | GI50 (K562): 333 nM | GI50 (MOLT-4): 3380 nM | GI50 (RPMI-8226): 2290 nM | GI50 (NCI-H226): 4110 nM | GI50 (NCI-H23): 2840 nM | GI50 (NCI-H460): 2860 nM | GI50 (COLO 205): 574 nM | GI50 (HCC 2998): 8390 nM | GI50 [1]: 404 nM | GI50 [2]: 414 nM | GI50 (HT-29): 438 nM | GI50 (KM12): 2010 nM | GI50 (SW-620): 343 nM | GI50 (SF-268): 3090 nM | GI50 (SF-295): 2460 nM | GI50 (SF-539): 1680 nM | GI50 (SNB-19): > 10000 nM | GI50 (SNB-75): 2130 nM | GI50 (U-251): 1910 nM | GI50 (LOX IMVI): 1840 nM | GI50 (MDA-MB-435): 199 nM | GI50 (SK-MEL-5): 1370 nM | GI50 [3]: 755 nM | GI50 (IGROV-1): 706 nM | GI50 [4]: 285 nM | GI50 [5]: > 10000 nM | GI50 [6]: 4850 nM | GI50 [7]: 3130 nM | GI50 [8]: 1470 nM | GI50 (SK-OV-3): 1790 nM | GI50 (786-0): 2440 nM | GI50 (A498): 417 nM | GI50 (CAKI-1): 482 nM | GI50 (RXF 393): 551 nM | GI50 (SN12C): 4680 nM | GI50 (TK-10): 2780 nM | GI50 [9]: 679 nM | GI50 [10]: 2740 nM | GI50 (DU-145): 1070 nM | GI50 (MCF7): 399 nM | GI50 (MDA-MB-231): 6740 nM | GI50 (BT-549): 3450 nM

COc1ccc(/C(C#N)=C/c2cc3ccccc3o2)cc1OC
GI50 (HL-60(TB)): 481 nM | GI50 (K562): 467 nM | GI50 (MOLT-4): 548 nM | GI50 (RPMI-8226): 1320 nM | GI50 (NCI-H226): 34500 nM | GI50 (NCI-H23): 3110 nM | GI50 (NCI-H460): 472 nM | GI50 (COLO 205): 404 nM | GI50 (HCC 2998): 2330 nM | GI50 [1]: 418 nM | GI50 [2]: 469 nM | GI50 (HT-29): 373 nM | GI50 (KM12): 356 nM | GI50 (SW-620): 388 nM | GI50 (SF-268): 2050 nM | GI50 (SF-295): 708 nM | GI50 (SF-539): 1560 nM | GI50 (SNB-19): 5550 nM | GI50 (SNB-75): 1780 nM | GI50 (U-251): 760 nM | GI50 (LOX IMVI): 930 nM | GI50 (MDA-MB-435): 229 nM | GI50 (SK-MEL-5): 564 nM | GI50 [3]: 557 nM | GI50 (IGROV-1): 1270 nM | GI50 [4]: 279 nM | GI50 [5]: 7190 nM | GI50 [6]: 5230 nM | GI50 [7]: 3980 nM | GI50 [8]: 317 nM | GI50 (SK-OV-3): 2490 nM | GI50 (786-0): 5840 nM | GI50 (A498): 540 nM | GI50 (CAKI-1): 492 nM | GI50 (RXF 393): 1300 nM | GI50 (SN12C): 956 nM | GI50 (TK-10): 2280 nM | GI50 [9]: 3790 nM | GI50 [10]: 2410 nM | GI50 (DU-145): 1300 nM | GI50 (MCF7): 446 nM | GI50 (MDA-MB-231): 1210 nM | GI50 (BT-549): 950 nM

— ChEMBL document CHEMBL3407388, “Synthesis, anticancer activity and molecular docking studies on a series of heterocyclic trans-cyanocombretastatin analogues as antitubulin agents” (2015)
